Screening data deposited in PubChem by several laboratories.
Vif inh = inhibitors of HIV Vif; inhibition, % at 7.49 µM; 0.35% of 340,000 active; HEK293T cells, Vif self-association by quenched fluorescence, imaging, 24 h; in the data active means inhibition above about 50%, passing the limit was not always enough; inconclusive means no clear call, values can overlap the other calls; inactive means below about 31%
PKA-R1A activ = activators of PKA-R1A complex; 0.083% of 340,000 active; PKA-R1A dissociation, Cy5-IP20 fluorescence polarization; scaled: DMSO 0%, 113 µM cGMP 100%; activation, % at 11.4 µM; AID 504707; P00514+P68181;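 active means percent activation above the mean of all tested compounds plus 3 SD, cut at about 19% in these data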;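 further: higher means more PKAc released from R1A so a rise in polarization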
SR-BI DiI-HDL act = SR-BI HDL lipid transfer activation. CHO ldlA[mSR-BI] cells, DiI-HDL uptake fluorescence, 3 h; 100 = double the neutral-control signal. activation, % at 12.5 µM. 0.096% of 320,000 active. AID 504775;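 active means mean replicate activation of at least 60% and every replicate at or above 60%; inconclusive means mean or all-replicate condition met, but not both; inactive means mean below 60% and not all replicates reaching 60%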
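Material: SR-BI-overexpressing, LDLR-lacking CHO cells | Dosing: Single compound concentration, delivered by pin transfer | Probe or stimulus: Labelled HDL, 10 µg/mL | Signal: Bottom-read cell fluorescence after medium removal, ex 550/em 595 nm | Schedule: 3 h, 37 °C | Evaluation: HDL uptake via cellular fluorescence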
SR-BI HDL uptake = inhibitors of mouse SR-BI mediated HDL lipid uptake | ldlA[mSR-BI] CHO cells, DiI-HDL uptake fluorescence, 3 h | Q61009 | 0.96% of 320,000 active | inhibition, % at 12.5 µM;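 active means mean replicate inhibition of at least 70% and a set share of replicates each scoring 70 or more; inconclusive means meets just one of the two criteria; inactive means fails both criteria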
Target sequence (Q61009 whole entry, looked up): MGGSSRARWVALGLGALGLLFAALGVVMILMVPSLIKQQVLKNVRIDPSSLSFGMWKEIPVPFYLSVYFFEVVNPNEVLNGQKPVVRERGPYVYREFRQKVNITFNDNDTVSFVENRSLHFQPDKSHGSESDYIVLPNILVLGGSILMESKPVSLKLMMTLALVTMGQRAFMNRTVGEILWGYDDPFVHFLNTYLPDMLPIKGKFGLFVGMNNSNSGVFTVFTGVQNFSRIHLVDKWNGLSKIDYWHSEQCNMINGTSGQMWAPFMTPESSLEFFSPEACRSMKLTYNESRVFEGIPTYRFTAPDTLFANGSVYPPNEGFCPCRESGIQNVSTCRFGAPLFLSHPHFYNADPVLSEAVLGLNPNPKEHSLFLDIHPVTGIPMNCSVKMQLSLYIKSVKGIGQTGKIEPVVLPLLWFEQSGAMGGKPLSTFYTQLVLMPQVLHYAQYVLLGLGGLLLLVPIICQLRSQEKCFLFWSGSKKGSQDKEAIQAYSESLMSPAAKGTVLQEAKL
PKA-R2B activ = PKA-R2B complex activation. PKA-R2B holoenzyme dissociation, Cy5-IP20 fluorescence polarization; R2B truncated from residue 108, S112A mutant; 0% DMSO only, 100% 113 µM cGMP. 0.079% of 340,000 active. P22694+P31323. AID 504700. activation, % at 11.4 µM;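 active means activation above a cutoff set at the mean over all compounds plus 3 SD, cut at about 18% in these data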;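 further: higher means more holoenzyme dissociation and a rise in polarization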
Numbers stand for hits; n = inactive; u = inconclusive; x = no result shown. This is a sample that favours compounds with a hit; in the whole collection about 1.4% have one here.

SMILES	Vif inh	PKA-R1A activ	SR-BI DiI-HDL act	SR-BI HDL uptake	PKA-R2B activ
N#Cc1cc([N+](=O)[O-])ccc1NC(=O)COC(=O)C1CC2CCCC(C1)C2=O (centres undefined)	n	n	n	n	n
COc1ccc2c(c1)-c1nc(NC(=O)c3ccco3)sc1CC2	n	n	n	78	n
Cc1ccc(S(=O)(=O)N(CC(=O)N2CCC(C)CC2)Cc2ccccc2F)cc1	n	n	n	n	n
Cc1ccc(C)c(NC(=O)c2cc(C)nc3ccccc23)c1	n	n	n	78.6	n
C/C(CCC1CC(C)OC1=O)=N\NC(N)=S (centres undefined)	n	n	n	70.8	n
COc1ccc(N2CCN(C(=O)Cc3csc(NC(=O)Nc4ccccc4OC)n3)CC2)cc1	n	n	n	80	n
CS(=O)(=O)c1ncc(Cl)c(C(=O)Nc2ccc3ccccc3c2)n1	n	n	n	93	n
CC1=C(C)/C(=N\OS(=O)(=O)c2ccc(C)cc2)C=CC1=O	n	n	n	91.2	n
Cc1noc(C)c1S(=O)(=O)N(C)C[C@H]1OCc2cnnn2CCCC(=O)N([C@@H](C)CO)C[C@H]1C	n	n	x	x	n
CN(C(=O)CSc1nc2ccccc2c(=O)n1-c1ccccc1F)C1CCS(=O)(=O)C1 (centres undefined)	62.2	n	n	n	n
COc1ccc(OC)c(CN2CCN(C(=O)c3cc(S(=O)(=O)Nc4ccccc4OC)ccc3C)CC2)c1	n	n	n	n	n
COc1cccc(OCCNC(=O)c2cc([N+](=O)[O-])cc([N+](=O)[O-])c2)c1	n	n	n	n	n
COc1cc(NC(=O)c2ccccc2)c(OC)cc1Cl	n	n	n	86	n
C/C(CC1CC(C)(C)OC1=O)=N\NC(N)=S (centres undefined)	n	x	x	x	x
O=C(Nc1nc2ccc(Cl)cc2s1)c1ccc(N2CCCCC2)c([N+](=O)[O-])c1	n	n	n	79.3	n
CCn1c(SCC(=O)c2ccc(O)c(O)c2)nnc1-c1ccc(C)cc1	n	n	n	n	n
Cc1[nH]n(-c2ccccc2)c(=O)c1/C=N/NC(=O)c1cccc([N+](=O)[O-])c1	n	n	n	111.8	n
Cc1sc(N/N=C/c2cccs2)nc1-c1ccccc1	n	n	n	73	n
O=C(Nc1ccc(N2CCCCC2)c(S(=O)(=O)Nc2ccccc2Cl)c1)c1cccnc1	n	n	n	n	n
CCn1c(P(C)(=O)O)nc2cc(NC(=O)c3ccccc3Cl)ccc21	n	n	n	n	n
CCOc1cccc(C(=O)Nc2ccc(NC(=O)c3cc4ccccc4o3)c(OC)c2)c1	71	n	n	72	n
Cc1cccc2sc(NNC(=O)c3ccc(S(=O)(=O)N4CCc5ccccc5C4)cc3)nc12	n	n	n	125	n
COc1ccc(S(=O)(=O)N(C)C2CCN(C)CC2)cc1	n	n	262.8	n	n
O=C1COc2ccc(C(=O)COC(=O)Cc3c(F)cccc3Cl)cc2N1	n	n	n	n	n
CC(C)C(=O)NNC(=O)CSc1ncnc2c1cnn2-c1ccccc1Cl	n	n	n	n	n
SMILES	Vif inh	PKA-R1A activ	SR-BI DiI-HDL act	SR-BI HDL uptake	PKA-R2B activ
COC(=O)[C@]1(Cc2ccccc2)N[C@H](CN(C)C(=O)Nc2ccc(Cl)cc2)[C@@H]2C(=O)N(C)C(=O)[C@@H]21	n	n	n	n	n
COc1cc(C(=O)OCC(=O)Nc2ccccc2C(=O)NC2CC2)c([N+](=O)[O-])cc1OC	n	n	n	n	n
CCCc1c(C(=O)N/N=C/c2ccc(OCc3ccccc3)c(OC)c2)nnn1-c1nonc1N	n	n	n	76	n
COc1cc(NC(=O)NCc2ccco2)ccc1-c1ccc(NC(=O)NCc2ccco2)cc1OC	90	n	n	74	n
COC(=O)c1ccccc1NC(=O)CCS(=O)(=O)c1ccc(Br)s1	n	n	n	n	n
Cc1ccc(N=C(c2cccs2)N2CCOCC2)cc1	63.4	n	n	n	n
COC(=O)c1ccc(C(=O)OC)c(NS(C)(=O)=O)c1	72	n	n	n	n
CCOC(=O)c1cnc2cc(-c3ccc(Cl)cc3)nn2c1N	n	n	n	86	n
O=C(N/N=C/c1cc(Cl)cc([N+](=O)[O-])c1O)c1ccc2c(c1)OCO2	n	n	n	124.4	n
COc1ccc(-c2coc3cc(O)ccc3c2=O)cc1	56.8	n	n	n	n
CC(=O)N(C)c1ccc(NC(=O)CCN2C(=O)c3ccccc3C2=O)cc1	n	n	n	n	n
Cc1nonc1CN(C)C(=O)CC1C(=O)NCCN1Cc1cccc(C(F)(F)F)c1 (centres undefined)	n	n	n	n	n
Cc1ccc(NC(=O)CSCC(=O)N2CCCc3ccccc32)cc1	n	n	n	n	n
CC(=O)N(C)c1ccc(N=Cc2c(O)ccc3ccccc23)cc1	n	n	n	n	n
C/C(=N/NC(=O)CNC(=O)c1ccccn1)c1ccc([N+](=O)[O-])cc1	n	n	n	80.2	n
O=C(O)c1cccc(Br)c1	n	n	n	n	n
CCOC(=O)N1CCN(C(=O)c2cc(COc3ccc(F)cc3F)on2)CC1	n	n	n	n	n
COc1ccc(-c2ccc3oc(-c4ccsc4)cc(=O)c3c2)cn1	n	n	n	n	n
O=C(Nc1ccc2c(c1)CN(Cc1ccc(CO)o1)CC2)c1ccc(C(F)(F)F)cc1	n	n	n	n	n
Oc1ccc2ccccc2c1/C=N/Nc1nnc(-c2ncc[nH]2)c2ccccc12	87	n	n	136	n
CCC(=O)N1CCN(c2ccc(Cl)cc2NC(=O)c2ccc([N+](=O)[O-])o2)CC1	n	n	n	n	n
COc1cc([N+](=O)[O-])ccc1NC(=O)NCc1ccco1	n	n	n	72	n
COc1ccc(OC)c(-c2cc(C(=O)Nc3c(C)nn(Cc4ccc(Cl)cc4)c3C)no2)c1	n	n	n	78.4	n
COc1ccc(OC)c(Nc2nc(-c3sc(C)nc3C)cs2)c1	x	n	n	n	n
COc1cc(-c2noc(C)c2/C=C/c2cccc([N+](=O)[O-])c2)cc(OC)c1OC	n	n	n	81.0	n
SMILES	Vif inh	PKA-R1A activ	SR-BI DiI-HDL act	SR-BI HDL uptake	PKA-R2B activ
COc1ccccc1CNC(=O)C(=O)NCC1CCCN1S(=O)(=O)c1cc(C)ccc1C (centres undefined)	n	n	x	x	n
COc1cc(C(=S)N2CCCCC2)ccc1OCC(=O)Nc1ccc(F)cc1	n	n	x	n	n
O=C(COC(=O)C1CCCCC1)Nc1cccc(Br)c1	n	n	63	n	n
O=C(N/N=C/c1cc2c(cc1Br)OCO2)c1ccccn1	n	x	x	x	x
COc1ccc(S(=O)(=O)/N=C2/C=CC(=O)C(C)=C2C)cc1	n	n	n	n	n
O=C(c1ccc(-c2cccc([N+](=O)[O-])c2)o1)N1CCN(c2ccc([N+](=O)[O-])cc2)CC1	n	n	n	71.1	n
COc1ccc(/C=N\NC(=O)c2ccccc2Br)cc1COc1ccc(F)cc1	n	n	n	79	n
COc1ccc(S(=O)(=O)NCc2ccc3c(c2)OCO3)cc1OC	114	n	n	n	n
